Data from ChEMBL document CHEMBL2163340, “Fluostatins I-K from the South China Sea-derived micromonospora rosaria SCSIO N160” (J Nat Prod, 2012).
≈ marks a conversion by molar mass, not a printed value.

Tests used:
[1] = test system: Bacillus thuringiensis; experiment: Antibacterial activity against Bacillus thuringiensis SCSIO BT01 after 18 hrs by broth microdilution method; format: functional; conditions: SCSIO BT01, 18 h
Outline: (§1)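 Broth microdilution. Pre-cultures were grown 16 h on a rotary shaker: the bacteria at 37 °C and C. albicans at 28 °C. Each was adjusted with sterile medium to OD600 0.04–0.06, diluted a further 10-fold, and dispensed to plates. Compounds were serially diluted from 64 to 0.125 μg/mL in duplicate. OD600 was read after 18 h. MIC was the lowest concentration completely inhibiting visible growth, taken from two independent experiments.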

[2] = test system: Bacillus subtilis; experiment: Antibacterial activity against Bacillus subtilis SCSIO BS01 after 18 hrs by broth microdilution method; format: functional; conditions: SCSIO BS01, 18 h; outline: as §1
[3] = test system: MCF7; experiment: Cytotoxicity against human MCF7 cells by SRB assay; format: functional, cell-based
Outline: (§2)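 Sulforhodamine B assay following a previously described protocol, run on three human tumour lines: MCF-7 (breast adenocarcinoma), NCI-H460 (non-small-cell lung cancer) and SF-268 (glioma). Activity was reported as IC50.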

[4] = test system: Staphylococcus aureus; experiment: Antibacterial activity against Staphylococcus aureus ATCC 29213 after 18 hrs by broth microdilution method; format: functional; conditions: ATCC 29213, 18 h; outline: as §1
[5] = test system: Escherichia coli; experiment: Antibacterial activity against Escherichia coli ATCC 25922 after 18 hrs by broth microdilution method; format: functional; conditions: ATCC 25922, 18 h; outline: as §1
[6] = test system: NCI-H460; experiment: Cytotoxicity against human NCI-H460 cells by SRB assay; format: functional, cell-based; outline: as §2
[7] = test system: SF-268; experiment: Cytotoxicity against human SF268 cells by SRB assay; format: functional, cell-based; outline: as §2
[8] = test system: Candida albicans; experiment: Antifungal activity against Candida albicans ATCC 10231 after 18 hrs by broth microdilution method; format: functional; conditions: ATCC 10231, 18 h; outline: as §1

SMILES	MIC [1] [µg/mL]	MIC [2] [µg/mL]	IC50 [3] [µM]	MIC [4] [µg/mL]	MIC [5] [µg/mL]	IC50 [6] [µM]	IC50 [7] [µM]	MIC [8] [µg/mL]
CC(C)C(=O)O[C@@H]1c2c(cc(O)c3c2C(=O)c2cccc(O)c2-3)C(=O)[C@@]2(C)O[C@@H]12 [FLUOSTATIN D]	> 64	> 64	> 100	> 64	> 64	> 100	> 100	> 64
C[C@]1(Cl)C(=O)c2cc(O)c3c(c2[C@@H](O)[C@@H]1O)C(=O)c1cccc(O)c1-3 [FLUOSTATIN E]	> 64	> 64	> 100	> 64	> 64	> 100	> 100	> 64
CO[C@@H]1c2c(cc(O)c3c2C(=O)c2cccc(O)c2-3)C(=O)[C@@]2(C)O[C@@H]12 [FLUOSTATIN F]	> 64	> 64	> 100	32 (≈ 94.6 µM)	> 64	> 100	> 100	> 64
CC(C)C(=O)O[C@@H]1c2c(cc(O)c3c2C(=O)c2cccc(O)c2-3)C(=O)[C@H](C)[C@H]1O [FLUOSTATIN I]	> 64	> 64	> 100	> 64	> 64	> 100	> 100	> 64
CCC(C)C(=O)O[C@@H]1c2c(cc(O)c3c2C(=O)c2cccc(O)c2-3)C(=O)[C@@]2(C)O[C@@H]12 (some centres not stated) [FLUOSTATIN J]	> 64	> 64	> 100	> 64	> 64	> 100	> 100	> 64
C[C@]1(O)C=Cc2c(cc(O)c3c2C(=O)c2cccc(O)c2-3)C1=O [FLUOSTATIN K]	> 64	> 64	> 100	> 64	> 64	> 100	> 100	> 64
C[C@]12O[C@H]1[C@H](O)c1c(cc(O)c3c1C(=O)c1cccc(O)c1-3)C2=O [FLUOSTATINS C]	> 64	> 64	> 100	16 (≈ 49.3 µM)	> 64	> 100	> 100	> 64
Cc1cc(O)c2c3c(ncc2c1)C(=O)c1c(O)cccc1C3=O [PHENANTHROVIRIDONE]	4 (≈ 13.1 µM)	64 (≈ 210 µM)	0.17	0.25 (≈ 0.819 µM)	32 (≈ 105 µM)	2.18	0.09	> 64
C[C@]1(O)CC(=O)c2c(cc(O)c3c2C(=O)c2cccc(O)c2C3=O)C1 [RABELOMYCIN]	8 (≈ 23.6 µM)	16 (≈ 47.3 µM)	4.28	1 (≈ 2.96 µM)	16 (≈ 47.3 µM)	9.91	5.54	> 64
